The target of the assay is T1, Protein mono-ADP-ribosyltransferase PARP10 (Homo sapiens) (UniProt Q53GL7).
T1 sequence (whole entry): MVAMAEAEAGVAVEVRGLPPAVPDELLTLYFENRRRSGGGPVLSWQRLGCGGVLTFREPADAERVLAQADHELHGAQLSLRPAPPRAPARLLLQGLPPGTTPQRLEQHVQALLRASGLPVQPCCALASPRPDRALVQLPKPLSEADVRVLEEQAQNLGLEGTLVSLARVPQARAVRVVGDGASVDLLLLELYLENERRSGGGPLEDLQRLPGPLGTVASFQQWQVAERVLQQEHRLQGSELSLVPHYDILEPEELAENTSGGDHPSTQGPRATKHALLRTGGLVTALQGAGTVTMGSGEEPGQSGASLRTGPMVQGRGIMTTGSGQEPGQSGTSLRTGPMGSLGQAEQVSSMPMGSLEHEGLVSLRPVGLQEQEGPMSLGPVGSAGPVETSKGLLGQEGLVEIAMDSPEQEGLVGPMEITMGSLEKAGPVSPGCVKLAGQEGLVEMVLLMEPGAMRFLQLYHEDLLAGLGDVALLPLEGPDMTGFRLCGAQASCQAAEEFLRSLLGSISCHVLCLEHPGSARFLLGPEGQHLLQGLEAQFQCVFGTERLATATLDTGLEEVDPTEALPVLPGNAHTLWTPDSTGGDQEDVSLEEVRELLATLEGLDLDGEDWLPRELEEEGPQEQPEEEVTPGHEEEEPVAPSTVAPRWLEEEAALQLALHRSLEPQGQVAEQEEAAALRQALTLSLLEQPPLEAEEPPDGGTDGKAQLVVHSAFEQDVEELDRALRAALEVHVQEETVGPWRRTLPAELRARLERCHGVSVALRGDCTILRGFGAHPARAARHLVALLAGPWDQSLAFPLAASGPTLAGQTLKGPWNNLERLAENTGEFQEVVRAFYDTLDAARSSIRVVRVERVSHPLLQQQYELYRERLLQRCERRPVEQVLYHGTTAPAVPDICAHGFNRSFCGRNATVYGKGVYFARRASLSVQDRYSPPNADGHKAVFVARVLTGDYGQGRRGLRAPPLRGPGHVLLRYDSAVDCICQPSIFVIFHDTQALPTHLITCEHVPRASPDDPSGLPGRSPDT
Kind of assay: Inhibition of human recombinant PARP10 at 10 uM incubated for 1 hr using NAD+, biotinylated NAD+ and activated DNA by luminescence based assay. The method in brief: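 Recombinant PARP enzyme reactions were run in duplicate for 1 h at rt on histone-coated plates in Tris·HCl pH 8.0 buffer with NAD+, biotinylated NAD+ and activated DNA. Detection used streptavidin-HRP for 30 min at rt, then a chemiluminescent developer. % inhibition = 100 − % activity, scaled between the no-compound (100%) and no-enzyme (0%) signals.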

As to `CC(C)(C)c1ccc(-c2nc3c(sc4ccccc43)c(=O)[nH]2)cc1`, the inhibition (usually the relative decrease from the control value, in per cent) is 3%.

The values above are taken from ChEMBL document CHEMBL3351316, “Scaffold hopping approach on the route to selective tankyrase inhibitors” (Eur J Med Chem, 2014).
